Source: article PMC7557999 (ACS Omega, 2020)
Each block holds one compound with its values, some of them ahead of it.

How the values were obtained:
MCF7 cells [1] = test: MTT assay, MCF7 cell proliferation; assay type: cell-based; conditions: Homo sapiens, MCF7, 24 h, read-out: IC50, MCF7 cell proliferation
Outline: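 MCF7 cells were grown in DMEM or RPMI-1640 with 10% FBS at 37 °C and 5% CO2, then seeded in 96-well plates. Test compound was added at various amounts, with DMSO as vehicle, for 24 h. MTT (5 mg/mL stock) was added for 4 h, then SDS-HCl overnight. A570 was read and IC50 calculated by the plate reader. Values are mean ± SD of triplicate assays.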

PTP1B = target: T1, PTP1B (Homo sapiens, UniProt P18031); test: PTP activity assay; assay type: biochemical; conditions: for inhibition type (Lineweaver–Burk plot), PTP1B: Lineweaver–Burk plot analysis
T1 sequence (P18031 3-277 limits assumed): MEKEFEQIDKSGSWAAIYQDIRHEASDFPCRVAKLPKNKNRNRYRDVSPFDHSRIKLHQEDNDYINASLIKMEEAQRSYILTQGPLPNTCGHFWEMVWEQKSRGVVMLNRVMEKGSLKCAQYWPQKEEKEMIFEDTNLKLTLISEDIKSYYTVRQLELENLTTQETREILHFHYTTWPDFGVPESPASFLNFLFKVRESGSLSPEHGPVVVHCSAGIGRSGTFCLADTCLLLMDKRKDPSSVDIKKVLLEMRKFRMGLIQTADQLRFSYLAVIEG
Outline: (§1)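 Human catalytic domains were His-tagged, expressed in E. coli BL21(DE3) with 0.4 mM IPTG overnight at 20 °C, and purified under native conditions. The pNPP hydrolysis buffer was 10 mM NaAc-HAc, 1 mM EDTA, 1 mM DTT, pH 5.5, with 0.1 vol % test compound or DMSO at 37 °C. A405 was read every 20 s for 30 min.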

STEP = target: T2, STEP (Homo sapiens, UniProt P54829); test: PTP activity assay; assay type: biochemical
T2 sequence (P54829 300-555 limits assumed): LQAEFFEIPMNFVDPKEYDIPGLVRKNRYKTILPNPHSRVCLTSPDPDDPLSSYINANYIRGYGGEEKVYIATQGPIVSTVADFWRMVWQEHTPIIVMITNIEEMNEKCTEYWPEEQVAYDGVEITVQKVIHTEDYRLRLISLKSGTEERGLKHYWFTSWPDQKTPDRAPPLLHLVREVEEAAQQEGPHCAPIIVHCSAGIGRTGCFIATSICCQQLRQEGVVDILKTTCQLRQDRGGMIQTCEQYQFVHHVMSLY
Outline: as §1

SHP2 = target: T3, SHP2 (Homo sapiens, UniProt Q06124); test: PTP activity assay; assay type: biochemical; conditions: for inhibition type (Lineweaver–Burk plot), SHP2: Lineweaver–Burk plot analysis
T3 sequence (Q06124 247-517 limits assumed): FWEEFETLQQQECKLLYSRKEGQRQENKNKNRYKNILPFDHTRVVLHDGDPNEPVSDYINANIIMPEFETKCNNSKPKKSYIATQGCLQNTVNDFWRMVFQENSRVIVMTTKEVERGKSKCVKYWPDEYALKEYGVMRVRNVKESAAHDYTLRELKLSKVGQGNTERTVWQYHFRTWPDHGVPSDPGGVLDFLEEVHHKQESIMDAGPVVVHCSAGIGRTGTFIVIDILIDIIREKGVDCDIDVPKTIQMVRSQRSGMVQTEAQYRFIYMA
Outline: as §1

p-ERK = test: Western blotting of ERK phosphorylation in MCF7 cells; assay type: cell-based, Human; conditions: MCF7 cells, 1.5, 7.5 and 15 μM, 24 h
Outline: (§2)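 MCF7 cells were treated for 24 h with 0, 1.5, 7.5 or 15 μM test compound. Lysates were immunoblotted with antibodies to c-JUN, p-ERK and total ERK, with GAPDH as internal control.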

MCF7 cells [2] = test: RNA sequencing assay of treated MCF7 cells; assay type: cell-based, Human; conditions: vs control, three repeats
Outline: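 MCF7 cells were treated with test compound alongside a control group, three repeats per group. Libraries were prepared with NEBNext Ultra and sequenced on an Illumina HiSeq. Differential expression used DESeq/Cuffdiff with cutoffs of log2 fold change >1 or […], Q value <0.05 and FPKM >1.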

LYP = target: T4, LYP (Homo sapiens, UniProt Q9Y2R2); test: PTP activity assay; assay type: biochemical
T4 sequence (Q9Y2R2 24-289 limits assumed): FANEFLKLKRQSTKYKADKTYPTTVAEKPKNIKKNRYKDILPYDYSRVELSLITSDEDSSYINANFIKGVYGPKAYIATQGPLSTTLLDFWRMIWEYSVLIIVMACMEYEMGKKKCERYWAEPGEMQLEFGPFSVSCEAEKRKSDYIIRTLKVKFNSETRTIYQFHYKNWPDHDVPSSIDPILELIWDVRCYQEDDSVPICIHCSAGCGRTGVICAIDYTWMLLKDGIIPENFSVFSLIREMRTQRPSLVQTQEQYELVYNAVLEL
Outline: as §1

SHP1 = target: T5, SHP1 (Homo sapiens, UniProt P29350); test: PTP activity assay; assay type: biochemical; conditions: for inhibition type (Lineweaver–Burk plot), SHP1: Lineweaver–Burk plot analysis
T5 sequence (P29350 244-515 limits assumed): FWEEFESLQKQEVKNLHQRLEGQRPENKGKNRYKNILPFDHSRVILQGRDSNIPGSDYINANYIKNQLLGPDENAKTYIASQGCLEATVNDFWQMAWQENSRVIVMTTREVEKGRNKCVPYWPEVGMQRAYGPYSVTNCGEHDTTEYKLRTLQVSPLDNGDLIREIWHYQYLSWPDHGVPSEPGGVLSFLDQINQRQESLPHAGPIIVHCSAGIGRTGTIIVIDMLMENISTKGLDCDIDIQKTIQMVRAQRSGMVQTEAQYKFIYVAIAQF
Outline: as §1

c-JUN = test: Western blotting of c-JUN in MCF7 cells; assay type: cell-based, Human; conditions: MCF7 cells, 1.5, 7.5 and 15 μM, 24 h
Outline: as §2

MCF7 cells [3] = test: Colony formation assay; assay type: cell-based, Human; conditions: 0.15, 0.45 and 0.75 μM, 6 days

IC50 (MCF7 cells [1]): 25.1 ± 8.8 µM
SMILES: O=c1[nH]cc(F)c(=O)[nH]1 [5-fluorouracil, reference compound]

SMILES: CC(=O)OC[C@]12Oc3c(-c4ccc(O)c5c4O[C@@]4(COC(C)=O)C(=C(O)C[C@@H](C)[C@H]4OC(C)=O)C5=O)ccc(O)c3C(=O)C1=C(O)C[C@@H](C)[C@H]2OC(C)=O [PXA, Phomoxanthone A]
IC50 (PTP1B): 13 ± 1.13 µM | inhibition type (Lineweaver–Burk plot), PTP1B (PTP1B): noncompetitive inhibitors | IC50 (STEP): > 150 µM | IC50 (SHP2): 20.5 ± 4.45 µM | inhibition type (Lineweaver–Burk plot), SHP2 (SHP2): noncompetitive inhibitors | ERK phosphorylation (western blot) (p-ERK): increased ERK phosphorylation | CXCL2 log 2 fold change (MCF7 cells [2]): 3.24 | CXCL3 log 2 fold change (MCF7 cells [2]): 1.65 | CXCL8 log 2 fold change (MCF7 cells [2]): 5.45 | CXCL10 log 2 fold change (MCF7 cells [2]): 6.84 | DDIT3 log 2 fold change (MCF7 cells [2]): 2.87 | GADD45A log 2 fold change (MCF7 cells [2]): 1.41 | IFI16 log 2 fold change (MCF7 cells [2]): 1.18 | IFI27 log 2 fold change (MCF7 cells [2]): 4.22 | IL1A log 2 fold change (MCF7 cells [2]): 4.78 | IL1B log 2 fold change (MCF7 cells [2]): 3.30 | IL6 log 2 fold change (MCF7 cells [2]): 4.00 | IL18 log 2 fold change (MCF7 cells [2]): 1.78 | IL24 log 2 fold change (MCF7 cells [2]): 6.37 | IL32 log 2 fold change (MCF7 cells [2]): 1.57 | IL33 log 2 fold change (MCF7 cells [2]): 4.45 | IRF1 log 2 fold change (MCF7 cells [2]): 1.50 | IRF7 log 2 fold change (MCF7 cells [2]): 2.76 | JUN log 2 fold change (MCF7 cells [2]): 3.32 | NFKB2 log 2 fold change (MCF7 cells [2]): 1.62 | RELB log 2 fold change (MCF7 cells [2]): 2.43 | XAF1 log 2 fold change (MCF7 cells [2]): 4.83 | IC50 (LYP): > 150 µM | IC50 (SHP1): 36.5 ± 2.02 µM | inhibition type (Lineweaver–Burk plot), SHP1 (SHP1): competitive inhibitors | JUN protein expression (western blot) (c-JUN): upregulated the JUN protein expression | IC50 (MCF7 cells [1]): 16.4 ± 1.96 µM | colony formation of MCF7 cells (MCF7 cells [3]): significantly reduced the colony formation

SMILES: CC(=O)OC[C@]12Oc3ccc(-c4ccc(O)c5c4O[C@@]4(COC(C)=O)C(=C(O)C[C@@H](C)[C@H]4OC(C)=O)C5=O)c(O)c3C(=O)C1=C(O)C[C@@H](C)[C@H]2OC(C)=O [PXB, Phomoxanthone B]
IC50 (PTP1B): 14.3 ± 2.2 µM | inhibition type (Lineweaver–Burk plot), PTP1B (PTP1B): noncompetitive inhibitors | IC50 (STEP): > 150 µM | IC50 (SHP2): 11.9 ± 3.02 µM | inhibition type (Lineweaver–Burk plot), SHP2 (SHP2): noncompetitive inhibitors | ERK phosphorylation (western blot) (p-ERK): increased ERK phosphorylation | CXCL2 log 2 fold change (MCF7 cells [2]): 3.19 | CXCL3 log 2 fold change (MCF7 cells [2]): 1.58 | CXCL8 log 2 fold change (MCF7 cells [2]): 5.22 | CXCL10 log 2 fold change (MCF7 cells [2]): 5.96 | DDIT3 log 2 fold change (MCF7 cells [2]): 2.92 | GADD45A log 2 fold change (MCF7 cells [2]): 1.39 | IFI16 log 2 fold change (MCF7 cells [2]): 1.15 | IFI27 log 2 fold change (MCF7 cells [2]): 4.02 | IL1A log 2 fold change (MCF7 cells [2]): 4.87 | IL1B log 2 fold change (MCF7 cells [2]): 3.23 | IL6 log 2 fold change (MCF7 cells [2]): 3.98 | IL18 log 2 fold change (MCF7 cells [2]): 1.73 | IL24 log 2 fold change (MCF7 cells [2]): 7.08 | IL32 log 2 fold change (MCF7 cells [2]): 1.56 | IL33 log 2 fold change (MCF7 cells [2]): 4.82 | IRF1 log 2 fold change (MCF7 cells [2]): 1.34 | IRF7 log 2 fold change (MCF7 cells [2]): 2.53 | JUN log 2 fold change (MCF7 cells [2]): 3.16 | NFKB2 log 2 fold change (MCF7 cells [2]): 1.69 | RELB log 2 fold change (MCF7 cells [2]): 2.51 | XAF1 log 2 fold change (MCF7 cells [2]): 4.41 | IC50 (LYP): > 150 µM | IC50 (SHP1): 32.1 ± 3.74 µM | inhibition type (Lineweaver–Burk plot), SHP1 (SHP1): competitive inhibitors | JUN protein expression (western blot) (c-JUN): upregulated the JUN protein expression | IC50 (MCF7 cells [1]): 16.2 ± 2.59 µM | colony formation of MCF7 cells (MCF7 cells [3]): significantly reduced the colony formation
